# Assay outcomes deposited in PubChem by Sanford-Burnham Center for Chemical Genomics.
# Sampled rows, rich in hits. Any-hit rate of the full collection: about 2.9%.
# SENP1 inh: SENP1 (human) catalytic domain inhibition. recombinant SENP1 catalytic domain, CyPet-SUMO1-YPet FRET cleavage. inhibition, % at 10 µM. 360,000 tested, 0.21% active. AID 624204;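 active = inhibition at least 30% at 10 µM, raw YFP signal under a set limit, fluorescence ratio 0.5 to 1.5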
#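 Material – human SENP1 catalytic domain · Input – SENP1 enzyme, 20 pM final · Compound dosing – single concentration of 10 µM compound, 0.5% DMSO final · Timing – enzyme reaction for 50 min at room temperature, dark · Measured by – FRET fluorescence in CFP and YFP emission channels · Control set – no-enzyme wells low, DMSO-plus-enzyme wells high control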
# SENP8 block-1: blocks human SENP8 cleavage of Nedd8 substrate; Q96LD8; recombinant SENP8, Nedd8 substrate fluorescence; inhibition, % at 20 µM; 360,000 tested, 0.64% active; AID 602440; in the data active = inhibition mostly above about 40%, no sharp cut-off; inactive = mostly below about 27%
# SENP6 block: inhibitors of human SENP6 protease. Recombinant SENP6 catalytic domain, aminoluciferin luminescence. inhibition, % at 10 µM. 330,000 tested, 1.8% active. AID 2599;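 active = inhibition above about 50% at the single tested dose, limit read from the data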
# Apaf-1 inh: human Apaf-1 inhibition. O14727. reconstituted apoptosome caspase-3 activity, DEVD-Rh110 fluorescence. inhibition, % at 20 µM. 330,000 tested, 0.71% active. AID 489030; active = inhibition of at least 40% at 20 µM
#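 System: reconstituted apoptosome with Apaf-1, cytochrome c, caspase-9, procaspase-3, dATP; Signal: Rh110 fluorescence intensity; Schedule: 30 min compound preincubation, 50 min activation, room temperature; Reagent: cytochrome c trigger plus (Z-DEVD)2-Rh110 caspase-3 substrate.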
# SENP8 block-2: blocks the human protease SENP8 | Q96LD8 | purified SENP8, Z-RLRGG-aminoluciferin cleavage, luminescence | inhibition, % at 10 µM | 330,000 tested, 1.2% active | AID 2540; in the data active = inhibition above about 50%
# SENP7 inh: blocks the human protease SENP7. Q9BQF6. AID 434973. inhibition, % at 5 µM. 330,000 tested, 1.5% active. recombinant SENP7, Z-RLRGG-aminoluciferin luminescence, 40 min;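 active = inhibition above about 50% at the single test dose, limit read from the data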
# Target sequence (Q9BQF6 706-1050 limits assumed): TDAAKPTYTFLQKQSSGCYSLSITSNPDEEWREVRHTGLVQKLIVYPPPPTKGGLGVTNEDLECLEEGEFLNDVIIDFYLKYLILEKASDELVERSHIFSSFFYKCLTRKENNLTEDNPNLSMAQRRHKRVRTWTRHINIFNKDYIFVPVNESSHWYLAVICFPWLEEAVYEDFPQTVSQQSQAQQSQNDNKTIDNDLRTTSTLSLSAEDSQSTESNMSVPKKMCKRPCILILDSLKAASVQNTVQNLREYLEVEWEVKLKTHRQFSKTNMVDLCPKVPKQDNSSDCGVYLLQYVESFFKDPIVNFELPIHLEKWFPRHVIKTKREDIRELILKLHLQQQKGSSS
# SENP8 confirm: confirmation of human SENP8 protease inhibitors. shares compounds with SENP7 inh. Recombinant SENP8, Z-RLRGG-aminoluciferin luminescence, 60 min. inhibition, % at 12.5 µM. 6,200 tested, 40% active;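 active = mean inhibition across replicates above about 50%, limit read from the data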
# SENP6 confirm: human SENP6 inhibition, confirmed; shares compounds with SENP7 inh; recombinant SENP6, Z-RLRGG-aminoluciferin luminescence; inhibition, % at 12.5 µM; 6,200 tested, 58% active
# SENP7 confirm: human SENP7 inhibition, confirmed; shares compounds with SENP7 inh; recombinant SENP7, Z-RLRGG-aminoluciferin luminescence, 40 min; inhibition, % at 12.5 µM; 6,200 tested, 69% active; AID 488917
# Casp3 SENP sel: caspase-3 inhibition (SENP selectivity assay) | 6,200 tested, 60% active | purified caspase-3, Z-DEVD-aminoluciferin luminescence, 60 min | inhibition, % at 12.5 µM | AID 488918 | shares compounds with SENP7 inh;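 active = mean inhibition above about 50%, limit read from the data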
# Target sequence (P42574 28-227 limits assumed): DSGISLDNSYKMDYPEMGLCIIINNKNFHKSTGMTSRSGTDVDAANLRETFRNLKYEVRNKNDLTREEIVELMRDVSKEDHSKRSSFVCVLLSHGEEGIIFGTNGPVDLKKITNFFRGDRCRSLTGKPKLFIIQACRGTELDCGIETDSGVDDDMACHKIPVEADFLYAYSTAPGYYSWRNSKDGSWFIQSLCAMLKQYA
# SENP luc ctr: interferes with luciferase luminescence in SENP counter-screen. shares compounds with SENP7 inh. 6,200 tested, 39% active. inhibition, % at 12.5 µM. Pre-incubated SENP8/Z-RLRGG-aminoluciferin, luciferase luminescence interference;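 active = mean inhibition above about 50% when retested at one dose, limit read from the data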
# A number is an active result; i = inactive; nt = not tested or not shown.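 Rule for the calls, unless noted: active = mean inhibition above about 50% in the one-dose retest (limit read from the data); inactive = the rest.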
SMILES,SENP1 inh,SENP8 block-1,SENP6 block,Apaf-1 inh,SENP8 block-2,SENP7 inh,SENP8 confirm,SENP6 confirm,SENP7 confirm,Casp3 SENP sel,SENP luc ctr
O=C(O)c1cccc(COc2cccc3ccccc23)c1,i,i,97,i,97,96,98,100,103,84,99
CCC(C)CN1C(=O)CSCC1(C)C(=O)NC(C)C (centres undefined),i,i,nt,nt,nt,nt,nt,nt,nt,nt,nt
O=C(Nc1ccccc1)Nc1ccc(C(=O)N2CCOCC2)cc1,i,i,59,i,61,82,81,81,97,93,82
CC1=C/C(=C(\c2ccc(O)c(C)c2)c2ccccc2S(=O)(=O)O)C=CC1=O,i,i,i,i,i,i,nt,nt,nt,nt,nt
COc1cc(NC(=O)c2cccc(Br)c2)nc(OC)n1,i,i,53.8,i,i,i,i,i,67.6,i,i
c1ccc(-c2csc(NC3CCCCC3)n2)cc1,i,i,66,i,i,i,83,82,95,62,67
Cn1cnnc1SCC(=O)c1cc2ccccc2oc1=O,i,i,i,i,i,66.7,i,i,i,i,i
COc1ccc2nc(NC(=O)c3cc(C)oc3C)sc2c1,i,i,88,i,90,101,i,94,102,96,63
COc1ccc2oc(C(=O)Nc3nc4ccccc4[nH]3)c(C)c2c1,i,i,78,i,58,93,i,i,95,84,58
C/C(=N/N=C(\C)c1ccccc1O)c1ccccc1O,i,i,i,i,i,i,nt,nt,nt,nt,nt
Nc1nccc(/C=C/c2c(F)cccc2Cl)n1,i,i,i,i,i,i,nt,nt,nt,nt,nt
COCCNc1nc(-c2ccc(OC)cc2C)c2sc(-c3ccccc3)cc2n1,i,i,nt,nt,nt,nt,nt,nt,nt,nt,nt
Cc1cc(C(=O)Nc2ccc3c(c2)OCCO3)co1,i,i,i,i,i,i,nt,nt,nt,nt,nt
O=C(Nc1ccc(Cl)cn1)c1ccc(Oc2ccccc2)cc1,i,i,91,i,90,91,i,52,58,i,i
Cc1cc(NCCCn2ccnc2)n2ncc(-c3ccccc3)c2n1,i,i,67,i,i,55,53,52,82,60,i
O=C(Nc1ccc2c(c1)OCCO2)c1cnc2ccccn2c1=O,i,i,57,i,i,i,i,i,i,i,i
O=C(CNC(=O)c1nn(Cc2ccccc2)c(=O)c2ccccc12)Nc1ccc(F)c(F)c1F,i,i,i,i,i,i,nt,nt,nt,nt,nt
COc1ccc(C(=O)O/N=C(\N)c2ccccc2)cc1,i,i,97,i,97,100,99,100,103,98,98
N/C(=N\OC(=O)c1cccc([N+](=O)[O-])c1)c1ccccn1,i,i,50,i,i,61,i,i,75,80,i
Cc1ccc(C(=O)O/N=C(\N)c2ccccn2)c(Cl)c1,i,i,96,i,96,99,98,99,102,98,98
O=C1/C(=C\c2ccco2)SC(=S)N1c1ccccc1,i,i,i,i,i,i,nt,nt,nt,nt,nt
Cc1ccc(O)c(/C=N/NC(=O)c2[nH]ncc2Br)c1,i,i,77,i,89,93,i,i,i,i,i
Cc1cc(NC(=O)c2ccc3c(c2)OCO3)ccc1NC(=O)c1ccccc1,i,i,85,i,61,92,i,i,i,i,i
COc1ccc(Cl)cc1/C=C/c1ccc2cccc(O)c2n1,i,i,i,i,i,i,nt,nt,nt,nt,nt
Cc1oc2ccc(OCc3ccccc3F)cc2c1C(=O)O,i,i,77,i,53,i,61,57,83,74,69
SMILES,SENP1 inh,SENP8 block-1,SENP6 block,Apaf-1 inh,SENP8 block-2,SENP7 inh,SENP8 confirm,SENP6 confirm,SENP7 confirm,Casp3 SENP sel,SENP luc ctr
COc1ccc(CN2C(=O)c3ccccc3C2=O)cc1,i,i,i,i,i,i,nt,nt,nt,nt,nt
O=[N+]([O-])c1ccc2c(c1Nc1ccccc1Cl)=NC1(CCCCC1)N=2,i,i,i,i,i,i,nt,nt,nt,nt,nt
COc1ccc2nc(NC(=O)c3cccnc3SC)sc2c1,i,i,93,i,71,85,78,77,93,72,i
Cc1ccnc(NC(=O)c2ccc3c(c2)OCO3)c1,i,i,68.9,i,80.1,91.8,i,87.0,98.5,95.5,87.0
O=c1c2ccccc2nc2n1CCc1c-2[nH]c2ccccc12,i,i,64,i,i,89,i,i,i,i,i
Cc1ccccc1NC(=O)Cc1nc(COC(=O)Cc2cccc(C(F)(F)F)c2)cs1,i,i,nt,nt,nt,nt,nt,nt,nt,nt,nt
CC(=O)c1cccc(N/C=C\C(=O)c2ccc(C)cc2)c1,i,i,nt,nt,nt,nt,nt,nt,nt,nt,nt
Cc1nc(N)sc1C(=O)N/N=C/c1ccccc1[N+](=O)[O-],i,i,i,i,i,i,nt,nt,nt,nt,nt
Cc1c(NC(=O)c2cc(S(=O)(=O)N3CCCCC3)ccc2Cl)c(=O)n(-c2ccccc2)n1C,i,i,i,i,i,i,nt,nt,nt,nt,nt
COc1ccc(OCCSc2nc(N)cc(=O)[nH]2)cc1,i,i,i,i,i,i,nt,nt,nt,nt,nt
COCCOC(=O)c1c(N)n(CCCN2CCOCC2)c2nc3ccccc3nc12,i,i,i,i,i,i,nt,nt,nt,nt,nt
CCOc1ccc(/C=N/NC(=O)c2[nH]ncc2Br)c(O)c1,i,i,99,i,98,102,99,100,103,99,52
COc1cccc(Nc2nc3ccc(OC)cc3s2)c1,i,i,i,i,i,i,nt,nt,nt,nt,nt
O=C(Cc1cccs1)N/N=C\c1ccc([N+](=O)[O-])s1,i,i,i,i,i,i,nt,nt,nt,nt,nt
CC(C)(C)OC(=O)NCCc1onc(-c2cccc([N+](=O)[O-])c2)c1C(=O)O,i,i,nt,nt,nt,nt,nt,nt,nt,nt,nt
CCc1ccc(C2CC(c3ccco3)=NN2S(C)(=O)=O)cc1 (centres undefined),i,i,94,i,89,92,96,97,102,96,92
Cc1ccc(C2NC(=S)N3C(c4ccc(C)cc4)NC(=S)N23)cc1 (centres undefined),i,i,nt,nt,nt,nt,nt,nt,nt,nt,nt
Cc1[nH]nc(SCC(=O)N2CCCCCC2)c1[N+](=O)[O-],i,i,i,i,52,i,98,100,103,99,88
Cc1nnsc1C(=O)Nc1ccc(Cl)cc1,i,i,i,i,i,i,nt,nt,nt,nt,nt
CCOc1cc(/C=C2\SC(=S)N(Nc3ccccc3)C2=O)ccc1O,i,i,85,i,i,i,60,69,81,i,55
